In article PMC3483131 (The Journal of Cell Biology, 2012):
Values belong to the compound of their own block, whether it stands above or below them.

What was measured:
MDA-MB-231 cells = conditions: CIA; ref Yu and Machesky, 2012; cited from earlier work
[1] = system: BM collagen IV / MDA-MB-231 cells; experiment: Native peritoneal basement membrane; assay type: cell-based, mouse (C57BL/6) BM; conditions: 3 d culture; GM6001 at 5 µM
Procedure, shortened: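 Native basement membrane was made by stripping mesothelial cells from C57BL/6 mouse mesentery (1 N ammonium hydroxide) and mounting it on 6.5-mm Transwells. 5 × 10^4 MDA-MB-231 cells were seeded on top in DME/10% FBS, with medium below, and cultured 3 d. Samples were fixed in 4% formaldehyde, then stained on both sides for collagen IV (antibody 1:200), phalloidin and DAPI, and imaged by confocal. Read-out was total remaining collagen IV fluorescence; ≥3 independent experiments in duplicate.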

[2] = system: GFP-actin in MDA-MB-231 cells; experiment: FRAP of GFP-actin in invasive pseudopods; assay type: cell-based; conditions: 2 µM LatA, invasive pseudopod, FRAP 90 s
[3] = system: mCherry-MT1-MMP in MDA-MB-231 cells; experiment: FRAP of mCherry-MT1-MMP at plasma membrane of cells in CIA; assay type: cell-based; conditions: invasive pseudopods in Matrigel (CIA); LatA at 2 µM
Procedure, shortened: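 mCherry-MT1-MMP expressed in MDA-MB-231 cells by nucleofection; cells kept at 37°C, 5% CO2. Photobleaching was done on the plasma membrane of invasive pseudopods in Matrigel and compared with other cell-surface regions, such as the membrane next to the nucleus. Fluorescence recovery gave MT1-MMP mobility.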

[4] = target: actin (F-actin) in invasive pseudopods of MDA-MB-231 cells (human (endogenous in MDA-MB-231)) (UniProt P60709); experiment: FRET or BRET

Compound: CNC(=O)[C@H](Cc1c[nH]c2ccccc12)NC(=O)[C@@H](CC(=O)NO)CC(C)C [GM6001]
reduction of migration speed (MDA-MB-231 cells): 30–50%
degradation and remodeling of BM collagen IV [1]: significantly blocked

Compound: C/C1=C/C(=O)O[C@@H]2C[C@@H](CC[C@H](C)/C=C\C=C\CC1)O[C@@](O)([C@@H]1CSC(=O)N1)C2 [Latrunculin A]
GFP-actin exchange [2]: GFP-actin exchanged much faster
mobility of MT1-MMP in pseudopods [3]: mCherry-MT1-MMP became more mobile

donor fluorescence lifetime with acceptor (FLIM-FRET) [4]: 2.25 ns
shift in the donor fluorescence lifetime (FLIM-FRET) [4]: 150 ps
Compound: MT1-MMP-GFP (from UniProt P50281 112-582) (natural protein)
